In ChEMBL document CHEMBL4513216, “Probing the Open Global Health Chemical Diversity Library for Multistage-Active Starting Points for Next-Generation Antimalarials” (ACS Infect Dis, 2020):

test: Toxicity liver stage against HepG2, at 10uM; type: cell-based; set-up: test concentration 10 uM, cell line HepG2-A16-CD81EGFP; conditions: human, HepG2-A16-CD81EGFP cells; read-out: INHIBITION
In short: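 Uninfected HepG2-A16-CD81EGFP cells, 3 × 10^3 per well, 1536-well, plated on prespotted compound at 10 μM final, parasite-free screening media added to match infected plates; puromycin 10 μM positive, DMSO 0.5% negative; run in parallel with 48 h PbLuc assay at 37 °C, 5% CO2; viability by CellTiter-Glo luminescence, normalized to controls.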

In order of rising cytotoxicity at 10 µM:
1. CCCC(O)CN1CCC(=O)N(C)Cc2cc(F)ccc21 (configuration not stated)  -124%
2. COc1cccc(CN2C[C@@H]3COC[C@]3(CN3CCOCC3)C2)c1  -80.6%
3. CCOCC1CN(Cc2ccncc2)Cc2nn(C)cc21 (configuration not stated)  -79.8%
4. Cc1nc(C)c(C(=O)NCCNc2cc(N3CCCC3)ncn2)s1  -73.4%
5. CN(C)C1COC2(CCN(Cc3ccncc3)CC2)C1 (configuration not stated)  -69.2%
6. O=C([C@H]1C[C@H]2OCC[C@H]2N(CC2CC2)C1)N1CCCCO1  -69.2%
7. Cc1n[nH]c(C)c1CNc1ccc(-c2nc(C3CC3)no2)cn1  -24.3%
8. CCN1CCC(CNC(=O)C2(c3ccc(F)cc3)CC2)C1 (configuration not stated)  -23%
9. COc1cc(C2(C(=O)NCC(=O)NC3CC3)CC2)ccc1C  -17.4%
10. CC(C)=CCN1CC2(CCN(Cc3c(F)cccc3F)CC2)CC1=O  -17%
11. N#Cc1ccccc1C(=O)N1C[C@H](CO)C[C@H](CN2CCCC2)C1  -17%
12. CC(Cn1ccnc1)NC(=O)Nc1ccccn1 (configuration not stated)  -16.4%
13. CCN1CCN(c2ccc(CNC(=O)c3ccccc3F)cn2)CC1  -16.4%
14. CCN(CC)CCC(=O)N1CCc2c(nc(N(C)C)nc2N(C)C)C1  -14.4%
15. CC(C)CN1CCCn2nc(CNC(=O)c3cccnc3O)cc2C1  -14.4%
16. Cc1nc(C)n(CC2CCCN2CC(=O)Nc2ccnn2C(C)C)n1 (configuration not stated)  -14%
17. CCCc1n[nH]c(C2CN(CCC(F)(F)F)CCO2)n1 (configuration not stated)  -13.9%
18. Cc1cc(C)n(CC2CCCN2CCCS(=O)(=O)N(C)C)n1 (configuration not stated)  -13.2%
19. Cc1ncsc1CCN(C)Cc1cc2n(n1)CCN(S(C)(=O)=O)C2  -12.8%
20. CCc1[nH]ncc1C(=O)N1CCCN(Cc2cnn(C(C)C)c2)CC1  -12%
21. Cc1nn(C)c(C)c1C1CCCN1Cc1cccc(C(=O)N(C)C)c1 (configuration not stated)  -11.9%
22. Cc1cnn(CC2CN(Cc3nccn3CC(F)(F)F)CCO2)c1 (configuration not stated)  -11.7%
23. CCc1nc(CN(C(C)=O)C2CCN(CCc3ccccn3)C2)no1 (configuration not stated)  -11.6%
24. CCCS(=O)(=O)N1CCN(c2ccnc(N3CCCC3)n2)CC1  -11.3%
25. COC(=O)c1cccc(C(=O)N2CCN(c3ccccc3F)CC2)n1  -10.9%
26. O=C(NCc1cccc(F)c1)N1CCC2(CC(=O)N(c3ccsc3)C2)C1 (configuration not stated)  -10%
27. COc1cccc(-c2nc(CNCc3cccnc3)cs2)c1  -9.37%
28. O=C(NCc1nn(-c2ccccc2)c2c1CCC2)NC1CC1  -9.14%
29. CN(Cc1ccco1)Cc1ccccc1CNC(=O)c1cc[nH]n1  -8.11%
30. O=C(COCCOc1ccccc1)NC1CCN(C(=O)C2CC2)CC1  -7.67%
31. Cc1ccn2ncc(C(=O)N3CCCC(c4noc(C)n4)C3)c2n1 (configuration not stated)  -7.29%
32. CC(=O)NCC(=O)N1C[C@H](OCc2cccnc2)[C@H]2COC[C@H]21  -7.12%
33. O=C(c1ccc2c(c1)OCO2)N1CCN(c2cnccn2)CC1  -7.1%
34. OCCCN1CCOC(c2ccc(F)cc2)C1 (configuration not stated)  -7.09%
35. O=c1c(NCCO)c(N2CCN(c3ccccc3)CC2)c1=O  -6.95%
36. CCn1cc(NC(=O)NCc2ccc(CN3CCOCC3)cc2)cn1  -6.63%
37. O=C(c1cccnc1OCC(F)(F)F)N1CCCn2ncnc21  -6.47%
38. Nc1cc2c(nn1)CCN(C(=O)c1ccccc1Oc1cccnc1)C2  -6.21%
39. COc1ccc(Cl)cc1C(=O)NC(CC(=O)O)c1cccs1 (configuration not stated)  -6.16%
40. COc1ccc(OC)c(CNCc2c(C(C)C)nn(C)c2N(C)C)c1  -5.89%
41. O=C(Nc1cc(C(F)(F)F)c[nH]c1=O)N1CCCSCC1  -5.77%
42. Cc1ccc(-c2nc(CN3CCOCC3)no2)cc1N1CCNC1=O  -5.73%
43. Cc1ccccc1C(O)CNS(=O)(=O)Cc1cccc(C#N)c1 (configuration not stated)  -5.43%
44. COc1ncccc1CNC(=O)Nc1cc(C)nn1C  -5.13%
45. CCN(CC1CCCO1)C(=O)Nc1cc(C(=O)OC)ccc1F (configuration not stated)  -4.77%
46. O=C(c1ccc(Cl)o1)N1CCCC1c1nnc2n1CCCCC2 (configuration not stated)  -4.52%
47. CC(=O)Nc1cnc(Oc2ccccc2F)nc1  -4.23%
48. CC(C)N(C)CCC(=O)N1CCCC(c2ccc(C(=O)O)cc2)C1 (configuration not stated)  -4.1%
49. CCc1c(C)[nH]c(C(C)(N)CC)nc1=O (configuration not stated)  -4.04%
50. CCCNC(=O)Cn1nc(C)c2cnn(C(C)(C)C)c2c1=O  -3.57%
51. CC(c1nc(C(C)(C)C)no1)N1CCN(C(=O)CN2CCOCC2)CC1 (configuration not stated)  -3.51%
52. Cc1ccccc1-n1cc(CN(C)C[C@@H]2CCCN3CCCC[C@H]23)cn1  -3.09%
53. O=C1CC[C@H](C(=O)Nc2cnn(-c3ccccc3Br)c2)N1  -2.84%
54. CSCC[C@@H](CO)n1ccnc1-c1nccn1C  -2.84%
55. Cc1cc(C)n(CC2CN(c3cnc4ccccc4n3)CCO2)n1 (configuration not stated)  -2.42%
56. NC(=O)c1ccc(CN2CCC(N3CCCC3)CC2)cc1  -2.3%
57. CCCNC(=O)C1CCN(CC(O)c2ccccc2)CC1 (configuration not stated)  -2.21%
58. CCn1cnnc1CNC(=O)N(C)Cc1ccc2c(c1)OCCO2  -1.96%
59. COC(=O)CN1CCCN(C(=O)CCOc2cccc(C)c2C)CC1  -1.73%
60. O=S(=O)(NC1CCCOC1)c1ccc(C(F)(F)F)nc1 (configuration not stated)  -1.38%
61. COc1cccc2c1CCC2NC(=O)NCc1csc(N(C)C)n1 (configuration not stated)  -1.37%
62. CN(C)Cc1cn(-c2ccccc2C(=O)NCC2CCCCN2C)cn1 (configuration not stated)  -0.94%
63. O=C(NCCCN1CCOCC1)C1CCCN(Cc2ccco2)C1 (configuration not stated)  -0.911%
64. CCOCC1CN(S(C)(=O)=O)Cc2cnn(CC3CCOCC3)c21 (configuration not stated)  -0.851%
65. c1cc(CN2CCc3ncnc(C4CCOC4)c3CC2)ccn1 (configuration not stated)  -0.703%
66. CCn1nc(C)c(S(=O)(=O)Nc2ccccc2C(=O)OC)c1C  -0.678%
67. CSCc1noc(CN2CCC3(CC2)CC(=O)N(CC(C)C)C3)n1  -0.0813%
68. CCOCC(O)CN1CCN(C(=O)c2ccc3c(c2)COC3)CC1 (configuration not stated)  -0.0716%
69. CCOC(=O)[C@@H]1[C@@H](OC)C(=O)N(C)C12CCN(C(=O)C(CC)CC)CC2  -0.00815%
70. Cc1ccc(C(=O)NCc2ccc(N3CCCC(C(N)=O)C3)cc2)o1 (configuration not stated)  0.742%
71. CCOc1ncccc1NC(=O)N1CCCC1c1cc(C)no1 (configuration not stated)  0.87%
72. CCc1ccc(C2CCCCCN2Cc2nc(CCOC)no2)o1 (configuration not stated)  1.15%
73. O=c1[nH]ccc2cc(-c3cc(O)cc(CCC4CCCCN4)c3)ccc12 (configuration not stated)  1.81%
74. COc1ccc2cc(-c3n[nH]cc3CN3CCSCC3)ccc2c1  2.22%
75. CCn1nc(C)c2c1cnn2CCNS(=O)(=O)CC  2.63%
76. NC(=O)c1cc(-c2cccc(C(=O)O)c2)cs1  2.77%
77. COc1ccc(-n2ccc(CNCc3cccc(OC)c3)n2)cc1  3.12%
78. CC(C)c1nnc(CN2CCc3ccc(S(N)(=O)=O)cc32)o1  3.2%
79. CC(C)(C)c1ncc(C(=O)NCCn2ccnc2)s1  3.39%
80. CCCc1nc(C(C)(C)NC(=O)C2CC(=O)N(CC)C2)no1 (configuration not stated)  3.51%
81. O=C(c1cccc(F)c1)N1C[C@@H](CN2CCCCC2)[C@@H](CO)C1  3.78%
82. CC(C)(C)OC(=O)N1CC(=O)N(Cc2ccco2)CC(O)C1 (configuration not stated)  4.11%
83. Cn1ccnc1CN(CCO)C(=O)c1nc2ccccc2s1  4.46%
84. CCCS(=O)(=O)N1CCC2(CC(=O)N(c3cnn(C)c3)C2)C1 (configuration not stated)  4.59%
85. O=S1(=O)NCC2(CCN(Cc3ccc(Cl)s3)C2)Oc2ncccc21 (configuration not stated)  4.65%
86. CC(O)C1CCN(c2cc(Cl)ccc2C#N)CC1 (configuration not stated)  4.92%
87. COC(=O)c1cccc2nc([C@H]3CCN(Cc4ccccc4)C3)oc12  6.06%
88. CCn1ccc(C(=O)N(C)Cc2cnn(-c3cccc(OC)c3)c2)n1  6.26%
89. CN1CCN(C2CCN(C(=O)CCC3CCCC3)CC2)CC1  6.35%
90. COCCN1CCO[C@@H]2CN(C(=O)NCc3cccnc3)CC[C@@H]2C1  6.65%
91. CC(C)S(=O)(=O)CC(=O)NCC(Cc1ccc(F)cc1)C(N)=O (configuration not stated)  6.75%
92. Cc1oc(CNC(=O)Cc2cccc(OC(F)F)c2)cc1C(=O)O  7.04%
93. CN(Cc1cc2cc(F)ccc2[nH]1)c1cc(C2CCCNC2)ncn1 (configuration not stated)  7.16%
94. CC(C)c1ccc(CS(=O)(=O)Cc2nc(N)nc(N(C)C)n2)cc1  7.34%
95. CN(C)C(C(=O)N1CCCC1)c1ccccc1F (configuration not stated)  7.35%
96. Cc1cccc(NC(=O)N2Cc3c(CN(C)C)nn(C)c3C2)c1  7.77%
97. CCOCCCNC(=O)CN(c1cccc(F)c1)S(C)(=O)=O  7.77%
98. CCOC(=O)c1cnn(C2CCN(C(=O)CC3C=CCC3)CC2)c1N (configuration not stated)  7.87%
99. Cc1ccc(NCc2cn3c(n2)CN(Cc2ccc(C)o2)CC3)nn1  8.19%
100. CN(C)C(=O)C1CCC2(CCNCC2)C1 (configuration not stated)  8.59%
101. CCCC(C#N)NC(=O)COC1CCCCC1 (configuration not stated)  8.71%
102. COCCN1CCC12CCN(c1ncccn1)C2 (configuration not stated)  9.76%
103. O=C(CSc1ccccn1)N1CCN(CCO)[C@@H]2CS(=O)(=O)C[C@@H]21  9.87%
104. O=C(c1ncn2c1CNS(=O)(=O)c1ccccc1-2)N1CC=CC1  10.5%
105. O=C(c1ccncc1)N1CCCn2nnc(COCCO)c2C1  10.5%
106. COCCNC(=O)N1CCN(C(C)C(=O)NC(C)C)CC1 (configuration not stated)  10.6%
107. c1coc(CNc2ncc3c(n2)C2(CCNC2)COC3)c1 (configuration not stated)  10.7%
108. Cc1noc(C)c1C(=O)NCCc1cccs1  12%
109. CC(OCC1CC1)C(=O)NCc1ccc(Cn2ccnc2)cc1 (configuration not stated)  15.6%
110. CS(=O)(=O)NCCCNCc1cc(F)ccc1Br  15.7%
111. CN(C)C(CNCc1nc(-c2ccsc2)no1)c1cccs1 (configuration not stated)  16.3%
112. O=C(Nc1cn[nH]c1)NC1CCN(c2ccccc2OC(F)F)C1 (configuration not stated)  26.1%
